According to paper PMC6474823 (Molecular cell, 2019):

Biological target: Hck^3D V284C (Homo sapiens, UniProt P08631, V276C)
Experiment: Inhibitor IC50 determination, fluorescent SFK peptide kinase assay
Type: biochemical
Conditions: 1 mM ATP
Method in brief: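 Kinase concentrations were set in the linear range by prior titration: Src3D WT or V284C at 7.5 nM, Hck3D WT or V284C at 5 nM. Kinase was incubated 30 min with test compound (30 μM top, 3-fold serial dilutions, 10 points) and 1 mM ATP in HEPES pH 7.5 buffer with MgCl2, EGTA, BSA, vanadate and BME. Then 20 μM pyrene-labelled SFK peptide was added for 2 h. Fluorescence was read at ex 344/em 405 nm, in triplicate.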

Sequence of Hck^3D V284C (P08631 81-526 V276C): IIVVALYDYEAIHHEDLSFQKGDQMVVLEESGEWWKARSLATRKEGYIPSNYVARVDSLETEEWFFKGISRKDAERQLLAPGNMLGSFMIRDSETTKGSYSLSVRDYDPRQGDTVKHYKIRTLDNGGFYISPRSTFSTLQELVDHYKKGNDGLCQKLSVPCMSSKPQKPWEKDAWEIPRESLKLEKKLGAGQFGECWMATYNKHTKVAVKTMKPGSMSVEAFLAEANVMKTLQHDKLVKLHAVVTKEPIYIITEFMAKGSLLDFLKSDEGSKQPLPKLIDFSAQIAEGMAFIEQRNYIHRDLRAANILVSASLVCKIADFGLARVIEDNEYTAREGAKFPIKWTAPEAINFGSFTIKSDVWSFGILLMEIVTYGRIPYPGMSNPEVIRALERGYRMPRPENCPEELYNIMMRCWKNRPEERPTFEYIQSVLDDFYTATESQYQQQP

SMILES: CNC(=O)C(C#N)=Cc1c(C#Cc2cc(NC(=O)c3cccc(C(F)(F)F)c3)ccc2C)c2cncnc2n1CCOC [compound 3, (E)- and (Z)-N-(3-((6-(2-cyano-3-(methylamino)-3-oxoprop-1-en-1-yl)-7-(2-methoxyethyl)-7H-pyrrolo[2,3-d]pyrimidin-5-yl)ethynyl)-4-methylphenyl)-3-(trifluoromethyl)benzamide]
- inhibition of Hck V284C (IC50, Figure 4C): potently inhibited
